These results are taken from ChEMBL document CHEMBL4513216, “Probing the Open Global Health Chemical Diversity Library for Multistage-Active Starting Points for Next-Generation Antimalarials” (ACS Infect Dis, 2020).

The data set in a line: Toxicity liver stage against HepG2, at 10uM. The format is cell-based. Also on record: test concentration 10 uM, cell line HepG2-A16-CD81EGFP. Conditions: human, HepG2-A16-CD81EGFP cells; read-out: INHIBITION
A digest of the protocol:
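Uninfected HepG2-A16-CD81EGFP cells, 3 × 10^3 per well, 1536-well, plated on prespotted compound at 10 μM final, parasite-free screening media added to match infected plates; puromycin 10 μM positive, DMSO 0.5% negative; run in parallel with 48 h PbLuc assay at 37 °C, 5% CO2; viability by CellTiter-Glo luminescence, normalized to controls.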

Structures are written as SMILES.

As to `CCC(=O)N1CCCC1C(=O)N1CCC(Cc2ccc(F)cc2)CC1` (stereo not drawn), the cytotoxicity at 10 µM is -0.0726%. To `Cc1cncc(C2CCCN(CC3CCC3)C2)n1` (stereo not drawn) belongs -7.41%; to `N#Cc1cccnc1N1CCN(C(=O)c2cccs2)CC1`, 10.4%; to `COc1ccnc(NC2CCN(CC(=O)Nc3ccccc3)CC2)n1`, -11%.

For `CSCCc1n[nH]c2c1CN(S(=O)(=O)c1cn(C)c(C)n1)CC2`, the cytotoxicity at 10 µM was found to be 8.58%.

Consider `COCCN1CCCC(Cc2cnc(-c3c(C)nn(C)c3C)cn2)C1` (stereo not drawn), for which the cytotoxicity at 10 µM is -2.56%. To `COCC(C)N(C)C(=O)c1ccc2nncn2c1` (stereo not drawn) belongs -1.37%. With `CCn1c(NCc2ccccc2)nc2c(C)nn(C)c2c1=O`, the cytotoxicity at 10 µM stood at 10.6%. For the molecule `Cc1nc(CN2CCCC(N(C)Cc3c(C)noc3C)C2)no1` (stereo not drawn), the cytotoxicity at 10 µM was -0.866%. Under `CC(C)S(=O)(=O)N1CCCC(c2nccn2Cc2cccnc2)C1` (stereo not drawn) stands 3.72%. Turning to `Cc1ccc(CN2C[C@@H]3[C@@H](C(=O)NCC(C)C)CCS(=O)(=O)[C@@H]3C2)cc1`, the cytotoxicity at 10 µM turned out to be 0.793%. To `c1nc2n(n1)CC(NCc1csc(-c3ccsc3)n1)CC2` (stereo not drawn) belongs 3.79%; to `COC(=O)CCNC(=O)C1CC(=O)N(C2CCCC2)C1` (stereo not drawn), -22.9%. Under `O=C(COCCOc1ccccc1)N1CCCC(n2ccnc2)C1` (stereo not drawn) stands -19.6%. Under `O=C1CC[C@@H]2[C@@H](CCN2Cc2ccccn2)N1CC1CC1` stands 4.76%; under `CCN(Cc1nc(C)no1)C(=O)C1CC(=O)N(Cc2cccnc2)C1` (stereo not drawn), 4.03%; under `CN(C(=O)c1ccccc1NCC(=O)O)C(C1CC1)C1CC1`, 1.73%. For the molecule `CC(Cn1cccn1)NCC(=O)NC1CCOCC1` (stereo not drawn), the cytotoxicity at 10 µM turned out to be 2.51%. Under `O=C(c1cccnc1O)N1CCCN(c2cccnn2)CC1` stands 6.82%; under `O=C(c1ccccc1)N1CCC[C@]2(C[C@@H](Oc3ncccc3F)CO2)C1`, -1.78%.

Turning to `CC(C)S(=O)(=O)CC(=O)NCC(Cc1ccc(F)cc1)C(N)=O` (stereo not drawn), the cytotoxicity at 10 µM worked out at 6.75%. On to `O=C(NCCC1=CCCCC1)C1CCN(c2ccc3nncn3n2)CC1`, for which the cytotoxicity at 10 µM is -2.96%.

Turning to `CN1CC2(CCCN(Cc3nnc(-c4cccc(F)c4)o3)C2)OC1=O` (stereo not drawn), the cytotoxicity at 10 µM was -1.66%. Under `CC(C)Oc1cccc(C(=O)C2CCCN(S(=O)(=O)C(C)C)C2)c1` (stereo not drawn) stands 5.47%; under `COc1ccc([C@@H]2CN(c3cc(OC)ncn3)C[C@H]2N(C)C)cc1`, 6.98%; under `COc1ccc(CN2CC3(CCNCC3)CCC2=O)c(F)c1F`, 10.9%. To `O=C(NCCn1ccnc1C1CCOC1)c1cccnc1` (stereo not drawn) belongs -0.757%. Under `Cc1ncnc2c1CCN(C(=O)CN(C)C)CC2` stands 0.964%; under `CS(=O)(=O)N1CCN(c2cnnc(N3CCCC3)c2)CC1`, 2.24%; under `Cc1nc(CN2CCOC(c3ccc(Cl)cc3)C2)oc1C` (stereo not drawn), -10.1%. Consider `CN1CCN(C(=O)c2cc[nH]c(=O)c2)Cc2ccccc21`, for which the cytotoxicity at 10 µM was -18.1%.

As for `CCc1nc(CN2CCN(C(=O)CCc3ccccc3)CC2)cs1`, the cytotoxicity at 10 µM is 5.25%. Under `Cc1nn(C)cc1C(=O)N1CCCC(c2nccn2CC2CCC2)C1` (stereo not drawn) stands 2.52%; under `COc1ccccc1CN1C(=O)O[C@@H]2CN(S(=O)(=O)N(C)C)C[C@@H]21`, 2.54%; under `CN(C)C(=O)CN1CCC2(CCN(S(C)(=O)=O)CC2)C1=O`, 2.2%. To `CCC(Nc1nccc(C2CCCC2)n1)c1ccncc1` (stereo not drawn) belongs -63.8%. On to `COCCOCC(=O)N1C[C@@H]2CC[C@H](Oc3cccc(F)c3)[C@@H]2C1`, for which the cytotoxicity at 10 µM is -26%. To `CC(=O)N1CCN(C(=O)CN2CCCC2c2c(C)nn(C)c2C)CC1` (stereo not drawn) belongs 6.34%; to `O=C(NCc1ccccn1)NC1CCCN(c2ncccn2)C1` (stereo not drawn), 6.21%; to `O=C(c1cc(-n2cccn2)ccc1Cl)N1CCCC(N2CCCC2)C1` (stereo not drawn), 1.86%. To `COC(=O)C(NC(=O)c1cc(C)ccc1C)c1cccnc1` (stereo not drawn) belongs -39.7%; to `CN(C)Cc1ccccc1NC(=O)c1ccc(C#N)cc1`, 4.2%; to `Fc1ccccc1CN1C[C@H](OCC2CCOCC2)[C@H]2OCCC[C@H]21`, -2.4%. On to `Cc1cc(C(=O)NCc2cnn(C)c2C)nc(N2CCCCCC2)n1`, for which the cytotoxicity at 10 µM stood at 2.01%. To `O=C1N(Cc2cccnc2)C[C@H]2CN(S(=O)(=O)c3ccccc3)CCN12` belongs 1.08%; to `CN1CCC(NC(=O)Nc2ccc(Br)c(F)c2)C1=O` (stereo not drawn), -147%.

In the case of `Cc1nc(CN2CCOC(CNc3cccnn3)C2)cs1` (stereo not drawn), the cytotoxicity at 10 µM was -12%.

Regarding `O=C(N[C@H]1CCCC[C@@H]1O)c1ccc2nc(-c3ccccc3)[nH]c2c1`, the cytotoxicity at 10 µM was determined as 0.822%. Under `CC(C)OCc1nn(CC2CC2)c2c1CN(Cc1ccco1)CC2` stands -15.4%; under `CC[C@@H](CO)Nc1cc(-c2cn[nH]c2)ncn1`, -4.78%; under `CN(C)CCNCC1CCOC(C)(C)C1` (stereo not drawn), -9.35%. Under `O=C(NCCC1COc2ccccc2O1)c1ccc(-c2cn[nH]c2)nc1` (stereo not drawn) stands 4.65%.

Regarding `Cc1cc(C[S+]([O-])Cc2ccccc2F)on1` (stereo not drawn), the cytotoxicity at 10 µM was -8.37%. Under `COc1ccc(-n2ccc(C(=O)N3CCN(C)CC3C)n2)cc1` (stereo not drawn) stands -11.2%; under `c1csc(CN2CC(c3nc(-c4cnccn4)no3)C2)c1`, -8.28%; under `CCc1nccn1C1CCCN(C(=O)c2cncnc2C)C1` (stereo not drawn), -11.8%. With `Cc1ncc(C(=O)NCCNc2ccncc2)s1`, the cytotoxicity at 10 µM was determined as 1.72%. Take `COc1ccc(S(=O)(=O)NCC(C)(O)c2cccs2)cc1Cl` (stereo not drawn): the cytotoxicity at 10 µM was -11.5%. Under `CS(=O)(=O)c1ccc(OCCNCc2c(F)cccc2F)cc1` stands -7.12%; under `Cc1nn(C)c(Cl)c1CNCCOc1ccc2c(c1)OCO2`, 1.52%; under `COc1ccc2c(c1)CCCN2C(=O)c1cccc(N(C)C)c1`, 62.8%.

`COCC(=O)N1CCC2(CCC(C(=O)N3CCCC3)O2)CC1` (stereo not drawn): the cytotoxicity at 10 µM was -1.63%. As to `CC(C)c1nn2c(-c3cnn(C)c3)nnc2s1`, the cytotoxicity at 10 µM is -8.75%. Under `CCn1cnnc1C1CCN(C(=O)c2cccc(N(C)C)c2)CC1` stands 1.54%; under `CCOc1cccc(COC(=O)c2cc(Cl)ccn2)n1`, -2.52%; under `CCOc1ncccc1CNC(=O)Nc1ccccc1`, -4.87%.

In the case of `CCOc1ccc(CNC(C)c2cccc(S(=O)(=O)NC)c2)cc1` (stereo not drawn), the cytotoxicity at 10 µM worked out at 16.1%. To `CN(Cc1ccncn1)C(=O)C1(Oc2ccc(Cl)cc2)CCNCC1` belongs 18.5%; to `O=S(=O)(c1ccccc1)N1CCC2(CCCN2Cc2ccc(Cl)cc2)C1` (stereo not drawn), -66.3%.

For the molecule `O=C(NCCCO)NCCc1cc(F)ccc1F`, the cytotoxicity at 10 µM turned out to be 2.37%.

`Cc1ccc(CN2Cc3cnn(C)c3C(COCC3CC3)C2)o1` (stereo not drawn): the cytotoxicity at 10 µM was -78.5%. As for `CNc1oc(-c2ccc(OC)c(S(=O)(=O)N(C)C)c2)nc1C#N`, the cytotoxicity at 10 µM stood at 1.71%.

Regarding `CC(C)CN1Cc2c(C(=O)N(C)C)ncn2-c2ccccc2S1(=O)=O`, the cytotoxicity at 10 µM turned out to be 3.63%. In the case of `CCCNC(=O)CNc1ccc2c(c1)N(C(=O)OC(C)(C)C)CCC2`, the cytotoxicity at 10 µM was determined as 13%.

Regarding `COc1cc(CNCc2c(C)nn(C)c2N(C)C)ccn1`, the cytotoxicity at 10 µM was -9.48%.

For `O=S(=O)(N1CCOCC1)N1CCOC(CCc2ccccc2)C1` (stereo not drawn), the cytotoxicity at 10 µM is -2.55%.

For the molecule `CCc1nc2n(n1)CCCC2NC(=O)Nc1ccc(F)cc1C#N` (stereo not drawn), the cytotoxicity at 10 µM was -0.802%.

On to `CCCc1nc(C)c(C(=O)NCCN2CCN(CC)CC2)s1`, for which the cytotoxicity at 10 µM is -10.6%. To `CS(=O)(=O)CCCNC1(c2ccc(Br)cc2)CCC1` belongs -0.0862%; to `NCC(=O)N1CCCC(c2cncc(Nc3ncccn3)n2)C1` (stereo not drawn), 0.848%. To `CCS(=O)(=O)CCN1CCC(N(C)Cc2noc(C(C)C)n2)C1` (stereo not drawn) belongs -5.55%. Under `Cc1ccc(C(=O)N2CCCn3nc(CCC(=O)O)cc3C2)cc1Cl` stands -3.49%. Regarding `O=C1CC(c2ccc(C(=O)O)cc2)c2ncn(-c3ccc(Cl)cc3)c2N1` (stereo not drawn), the cytotoxicity at 10 µM was -2.14%. To `Cc1nc(CC(=O)NS(=O)(=O)c2cccc3cnccc23)cs1` belongs 5.75%; to `Cc1nn2cccnc2c1C(=O)N1CCCC(n2ccnc2C)C1` (stereo not drawn), -9.53%. Regarding `COc1ccc(CCC(=O)NC2CCC(O)CC2)cc1OC` (stereo not drawn), the cytotoxicity at 10 µM was -5.26%. On to `O=C(CCCNc1ncccn1)N1CCCC(n2ccnc2)C1` (stereo not drawn), for which the cytotoxicity at 10 µM was -15.1%.

With `CCOC(=O)c1sc2ccsc2c1CNC(=O)COC`, the cytotoxicity at 10 µM was determined as 1.51%. Under `COCCN(C(=O)c1ccsc1)c1ccc(C#N)cc1` stands 4.19%; under `CN(C)CCN(C)c1cc(N2CCN(c3ccccn3)CC2)ncn1`, 1.23%. Under `COc1ccc(CN2CCOC3(CCCN(C(C)=O)C3)C2)cc1` (stereo not drawn) stands 3.88%; under `Cn1cnnc1CC1CCN(Cc2c(Cl)cncc2Cl)CC1`, -9.42%.

Consider `COc1ccc(CN2CC[C@@]3(C2)[C@H](O)CN(C)S3(=O)=O)cc1F`, for which the cytotoxicity at 10 µM was -7.86%. Under `CC(=O)N1CCOCC(Cc2ccc3c(ccn3C(C)=O)c2)C1` (stereo not drawn) stands 1.64%; under `c1ccc(Oc2ccc(OC34CCCN(CC3)C4)cc2)cc1` (stereo not drawn), 0.741%. Under `N#Cc1ccccc1OCCN1CCCC1Cn1cncn1` (stereo not drawn) stands -10.7%. `Cc1cc(F)ccc1-c1cc(NCCO)nc2[nH]ccc12`: the cytotoxicity at 10 µM is 21.7%. In the case of `Cc1cc(CN2CCN(C(=O)NCc3ccc(C)s3)CC2)no1`, the cytotoxicity at 10 µM is -2.84%.
